Data reported in ChEMBL document CHEMBL1122173, “Effects of conformationally restricted 4-piperazinyl-10H-thienobenzodiazepine neuroleptics on central dopaminergic and cholinergic systems” (J Med Chem, 1982).

Legend:
Mus musculus [1] = assay: Tested for physostigmine lethality at a dose of 50 mg/kg after oral administration in mice; format: functional
Outline: (§1)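 Groups of 10 CFW mice (19-26 g) given test compound in distilled water or 0.5% carboxymethylcellulose 1 h (0.5 h for hyoscine) before physostigmine 1 mg/kg ip. Tremor or death scored at 10, 20 and 60 min after physostigmine (dead at 10 min = 4, dead later = 3, marked tremor = 2, slight tremor = 1, no effect = 0). Value is percent reduction in group score versus control group.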

[2] = molecular target: Muscarinic acetylcholine receptor; assay: Displacement of [3H]QNB from Muscarinic acetylcholine receptor of rat brain membrane
Mus musculus [3] = assay: Tested for physostigmine lethality at a dose of 2.5 mg/kg after oral administration in mice; format: functional; outline: as §1
Mus musculus [4] = assay: Tested for physostigmine lethality at a dose of 5 mg/kg after oral administration in mice; format: functional; outline: as §1
Mus musculus [5] = assay: Tested for physostigmine lethality at a dose of 10 mg/kg after oral administration in mice; format: functional; outline: as §1
Mus musculus [6] = assay: Tested for physostigmine lethality at a dose of 8 mg/kg after oral administration in mice; format: functional; outline: as §1
Mus musculus [7] = assay: Tested for physostigmine lethality at a dose of 12 mg/kg after oral administration in mice; format: functional; outline: as §1
Mus musculus [8] = assay: Tested for physostigmine lethality at a dose of 25 mg/kg after oral administration in mice; format: functional; outline: as §1
Mus musculus [9] = assay: Tested for physostigmine lethality at a dose of 20 mg/kg after oral administration in mice; format: functional; outline: as §1
Mus musculus [10] = assay: Tested for physostigmine lethality at a dose of 15 mg/kg after oral administration in mice; format: functional; outline: as §1

| SMILES | IC50 [2] | Protection (Mus musculus [4]) | Protection (Mus musculus [5]) | also measured |
| --- | --- | --- | --- | --- |
| Cc1sc2c(c1C(C)C)C(N1CCN(C)CC1)=Nc1cc(F)ccc1N2 | 64 nM | – | – | Protection (Mus musculus [1]): 35% |
| Cc1csc2c1C(N1CCN(C)CC1)=Nc1cc(F)ccc1N2 | 101 nM | 65% | 67% | Protection (Mus musculus [3]): 5% |
| CCc1cc2c(s1)Nc1ccc(F)cc1N=C2N1CCN(C)CC1 | 116 nM | – | 33% | Protection (Mus musculus [6]): 18%; Protection (Mus musculus [7]): 75% |
| CN1CCN(C2=Nc3cc(F)ccc3Nc3sc4c(c32)CCCC4)CC1 | 34 nM | 46% | 46% | Protection (Mus musculus [8]): 71% |
| CCc1c(C)sc2c1C(N1CCN(C)CC1)=Nc1cc(F)ccc1N2 | 26 nM | 60% | 75% | Protection (Mus musculus [9]): 53% |
| Cc1sc2c(c1C)C(N1CCN(C)CC1)=Nc1cc(F)ccc1N2 | 9 nM | 33% | 74% | Protection (Mus musculus [3]): 5% |
| CCc1cc2c(s1)Nc1ccc(F)cc1N=C2N1CC(C)N(C)C(C)C1 (configuration not stated) | 258 nM | – | – | Protection (Mus musculus [1]): 24% |
| CCc1cc2c(s1)Nc1ccc(F)cc1N=C2N1CCN(C)C(C)C1 (configuration not stated) | 97 nM | – | 17% | Protection (Mus musculus [9]): 42% |
| CC(C)c1csc2c1C(N1CCN(C)CC1)=Nc1cc(F)ccc1N2 | 26 nM | – | – | Protection (Mus musculus [1]): 35% |
| CN1CCN(C2=Nc3cc(F)ccc3Nc3sccc32)CC1 | 574 nM | – | – | – |
| CCc1cc2c(s1)Nc1ccc(F)cc1N=C2N1CC(C)N(C)CC1C (configuration not stated) | 247 nM | – | – | – |
| CN1CCN(C2=Nc3cc(Cl)ccc3Nc3ccccc32)CC1 [CLOZAPINE] | – | – | – | Protection (Mus musculus [10]): 53% |
| Cc1cc2c(s1)Nc1ccc(F)cc1N=C2N1CCN(C)CC1 [FLUMEZAPINE] | 74 nM | 64% | 75% | Protection (Mus musculus [3]): 50% |
| O=C(CCCN1CCC(O)(c2ccc(Cl)cc2)CC1)c1ccc(F)cc1 [HALOPERIDOL] | – | 0% | – | – |
